Measurements from publication PMC11439923 (Scientific Reports, 2024).

How the values were obtained:
V-ATPase activity = assay: LysoTracker Red staining; assay type: cell-based, human; conditions: Cal-27 and FaDu; 0.1 µM; 24 h
How it was run: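 Cal-27 and FaDu plated 8 × 10^3 cells/well in black 96-well plates for 24 h. Treated 24 h with test compound (0.1, 1, 2 µM) or 0.1 µM bafilomycin A1. LysoTracker 2 h, immediate fixation in 4% paraformaldehyde 20 min, DAPI 30 min at room temperature. Lysosomal fluorescence intensity quantified by high-content imaging.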

cathepsin D (CTSD) = assay: Western blot of cathepsin D; assay type: cell-based, human; conditions: 36 h, ECDD-S18 0.1, 1, 2 µM, bafilomycin A1 0.1 µM, vs DMSO
How it was run: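 Cal-27 or FaDu seeded 5 × 10^5 cells per 60 mm dish for 24 h, treated 36 h with test compound (0.1, 1, 2 µM), 0.1 µM bafilomycin A1 or DMSO. RIPA lysates run on SDS-PAGE, transferred to PVDF, blocked in 5% milk 1 h. Probed overnight at 4 °C for pro/mature cathepsin D, N-cadherin, GAPDH; HRP secondary, ECL on film. Densitometry normalised to GAPDH, fold change versus untreated.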

CTSD mRNA = assay: Quantitative RT-PCR of CTSD; assay type: cell-based, human; conditions: 36 h, ECDD-S18 0.1, 1, 2 µM, bafilomycin A1 0.1 µM, vs DMSO
[1] = test system: E-cadherin mRNA and protein; assay: E-cadherin expression; assay type: cell-based, human; conditions: Cal-27 and FaDu; 36 h; ECDD-S18 0.1, 1, 2 µM, bafilomycin A1 0.1 µM
[2] = test system: HNSCC cell lines (FaDu, Cal-27, and Ca9-22); assay: Cell viability assay; assay type: cell-based, human; conditions: Cal-27 and FaDu; 1 µM single agent; 48 and 72 h; MTT
How it was run: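 Seeded 8 × 10^3 cells/well in 10% FBS medium: MEM for Ca9-22; high-glucose DMEM for FaDu, Cal-27, HaCaT; DMEM/F12 for HK-2. Grown 24 h at 37 °C, 5% CO2, then dosed 24, 48 or 72 h: derivatives 0.001–20 µM, parent glycoside and platinum reference 0.01–50 µM. MTT 0.5 mg/ml 4 h, formazan dissolved in DMSO, A570. IC50 by nonlinear regression. Triplicate, ≥3 independent experiments.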

FaDu spheroids = assay: Three-dimensional culture, spheroid live/dead staining; assay type: cell-based, human; conditions: 50 µM cisplatin, 72 h
How it was run: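 FaDu seeded 500 cells/well in U-bottom ultralow-attachment plates, spheroids formed over 72 h at 37 °C, 5% CO2. Spheroids exposed 72 h to a concentration series of test compound or platinum reference. Stained 1 h with Hoechst 33342 (live) and ethidium homodimer-1 (dead), imaged by high-content system. Read-out: Hoechst/EthD-1 mean fluorescence intensity ratio. One-way ANOVA with Tukey's test.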

healthy mice = conditions: cited from earlier work

Row | SMILES | LysoTracker red fluorescence intensity relative to DMSO control (V-ATPase activity) | protein expression of mature CTSD (cathepsin D (CTSD); Cal-27) | protein expression of mature CTSD (cathepsin D (CTSD); FaDu) | mRNA expression of CTSD (CTSD mRNA; Cal-27) | mRNA expression of CTSD (CTSD mRNA; FaDu) | expression of E-cadherin mRNA and protein [1] | cell viability [2] | Live/dead cell ratio (Hoechst 33342 to EthD-1) (FaDu spheroids) | WBC and RBC levels (healthy mice) | body weight loss (healthy mice)
1 | CO/C1=C\C(C)=C\[C@@H](C)[C@@H](O)[C@@H](C)C/C(C)=C/C=C/[C@H](OC)[C@@H]([C@@H](C)[C@@H](O)[C@H](C)[C@@]2(O)C[C@@H](O)[C@H](C)[C@@H](C(C)C)O2)OC1=O [bafilomycin A1] | significantly decreased | downregulated | downregulated | significantly decreased | significantly decreased | no effect | – | – | – | –
2 | N.N.[Cl][Pt][Cl] [Cisplatin] | – | – | – | – | – | – | slight suppression | significantly reduced | marked decrease | 30–40%
